Measured values reported in ChEMBL document CHEMBL1143384, “Discovery of novel inhibitors of Trypanosoma cruzi trans-sialidase from in silico screening” (Bioorg Med Chem Lett, 2009).
Calls of active or inactive are those of the source. No cut-off for these calls is given here.

How the values were obtained:
[1] = target: T1, Trans-sialidase (Trypanosoma cruzi, UniProt Q26966); test: Inhibition of Trypanosoma cruzi trans-Sialidase
T1 sequence (Q26966 whole entry): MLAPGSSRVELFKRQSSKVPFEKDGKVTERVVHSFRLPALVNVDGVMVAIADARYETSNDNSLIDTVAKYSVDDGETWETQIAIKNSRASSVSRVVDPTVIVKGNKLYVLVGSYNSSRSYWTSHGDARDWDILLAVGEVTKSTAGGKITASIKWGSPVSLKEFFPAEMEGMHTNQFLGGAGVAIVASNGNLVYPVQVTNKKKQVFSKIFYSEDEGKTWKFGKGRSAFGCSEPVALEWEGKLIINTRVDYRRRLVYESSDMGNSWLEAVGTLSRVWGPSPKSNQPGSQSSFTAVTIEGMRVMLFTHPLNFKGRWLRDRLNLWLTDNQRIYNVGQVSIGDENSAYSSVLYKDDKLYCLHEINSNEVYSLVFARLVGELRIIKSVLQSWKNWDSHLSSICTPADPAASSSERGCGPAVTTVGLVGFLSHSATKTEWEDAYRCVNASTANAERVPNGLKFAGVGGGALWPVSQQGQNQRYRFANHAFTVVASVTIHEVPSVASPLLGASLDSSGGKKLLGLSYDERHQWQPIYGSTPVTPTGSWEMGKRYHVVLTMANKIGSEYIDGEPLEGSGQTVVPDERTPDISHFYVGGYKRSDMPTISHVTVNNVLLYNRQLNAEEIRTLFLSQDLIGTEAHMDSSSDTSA
Method in brief: (§1)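 Recombinant TcTS in a continuous fluorimetric assay in 96-well format, with 4-methylumbelliferyl sialoside (MuNANA) as substrate, following sialic acid hydrolysis. Compounds were first screened at 1 mM, or at the highest concentration their solubility allowed, in triplicate. IC50 was then determined in the same assay for compounds inhibiting more than 50%.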

[2] = target: T2, Trans-sialidase (Trypanosoma cruzi) (UniProt Q26966); test: Inhibition of Trypanosoma cruzi trans-Sialidase at 1 mM by MuNANA assay; method in brief: as §1
T2 sequence (whole entry): T1 sequence (Q26966 whole entry)

[3] = target: T1, Trans-sialidase; test: Inhibition of Trypanosoma cruzi trans-Sialidase by MuNANA assay; method in brief: as §1
[4] = target: T2, Trans-sialidase (Trypanosoma cruzi); test: Inhibition of Trypanosoma cruzi trans-Sialidase at 0.125 mM by MuNANA assay; method in brief: as §1
[5] = target: T2, Trans-sialidase (Trypanosoma cruzi); test: Inhibition of Trypanosoma cruzi trans-Sialidase at 0.05 mM by MuNANA assay; method in brief: as §1
[6] = target: T2, Trans-sialidase (Trypanosoma cruzi); test: Inhibition of Trypanosoma cruzi trans-Sialidase at 0.5 mM by MuNANA assay; method in brief: as §1
[7] = target: T2, Trans-sialidase (Trypanosoma cruzi); test: Inhibition of Trypanosoma cruzi trans-Sialidase at 0.1 mM by MuNANA assay; method in brief: as §1
[8] = target: T1, Trans-sialidase; test: Inhibition of Trypanosoma cruzi trans-Sialidase by TIA assay
Method in brief: (§2)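 Trans-sialidase inhibition assay (TIA), which measures sialic acid transfer from sialyllactose as donor to 14C-radiolabelled lactose as acceptor.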

[9] = target: T2, Trans-sialidase (Trypanosoma cruzi); test: Inhibition of Trypanosoma cruzi trans-Sialidase at 0.01 mM by MuNANA assay; method in brief: as §1
[10] = target: T2, Trans-sialidase (Trypanosoma cruzi); test: Inhibition of Trypanosoma cruzi trans-Sialidase at 1 mM by TIA assay; method in brief: as §2
[11] = target: T2, Trans-sialidase (Trypanosoma cruzi); test: Inhibition of Trypanosoma cruzi trans-Sialidase at 0.025 mM by MuNANA assay; method in brief: as §1

SMILES	inhibition [2]	IC50 [3]	further results
CCOP(=O)(O)C1=C[C@H](O)[C@@H](NC(C)=O)[C@H](OCCO)C1	–	–	IC50 [1]: 5000 µM
COc1cccc(/C=C(\CC(=O)O)c2nc3ccccc3s2)c1	91%	310 µM	–
CC(=O)Nc1ccc(S(=O)(=O)Nc2nc(-c3ccccc3)c(-c3ccccc3)o2)cc1	–	–	inhibition [4]: 22%
CC(=O)N[C@H]1[C@H]([C@H](O)[C@H](O)CO)OC(C(=O)O)=C[C@@H]1O [NEU5AC2EN]	–	–	Ki [1]: 12300 µM
CC(=O)Nc1ccc(C(=O)O)nc1N	–	–	IC50 [1]: 440 µM
Cc1ncc(COP(=O)(O)O)c(C=O)c1O [PYRIDOXAL PHOSPHATE ANHYDROUS]	–	–	Ki [1]: 7300 µM
COc1ccc(Nc2nc3ccccc3nc2NS(=O)(=O)c2ccc(NC(C)=O)cc2)c(OC)c1	–	–	inhibition [5]: 32%
Cc1ccc(S(=O)(=O)Nc2nnc(SCC(=O)Nc3ccc4c(c3)OCO4)s2)cc1	82%	280 µM	–
COc1ccc(/C=C(\CC(=O)O)c2nc3ccccc3s2)cc1OC	–	180 µM	inhibition [6]: 84%
CC(=O)Nc1ccc(C(=O)O)cc1CO	–	–	IC50 [1]: 540 µM
COC(=O)c1ccc(Oc2ccc(C(F)(F)F)cc2NC(=O)c2ccccc2C(=O)O)s1	21%	–	–
COCCNC(=O)c1ccc(NS(=O)(=O)c2cc(Cl)sc2Cl)cc1	50%	–	–
O=C(O)C/C(=C\c1cccc(O)c1)c1nc2ccccc2s1	–	–	inhibition [7]: 30%; IC50 [8]: 520 µM
O=c1[nH]c(O)c(C(c2ccc3c(c2)CN2CCOCC2O3)c2c(O)[nH]c(=O)[nH]c2=O)c(=O)[nH]1 (stereo unspecified)	–	–	inhibition [6]: 28%
OC[C@H]1O[C@@H](O[C@@H]2[C@@H](CO)O[C@](O)(CO)[C@H]2O)[C@H](O)[C@@H](O)[C@H]1O [LACTULOSE]	–	–	IC50 [1]: 570 µM
O=C(O)C/C(=C\c1cccc(C(F)(F)F)c1)c1nc2ccccc2s1	92%	150 µM	–

SMILES	inhibition [2]	IC50 [3]	further results
COc1ccc(CC(=O)Nc2ccc(S(=O)(=O)Nc3nc(C)cc(C)n3)cc2)cc1	–	–	inhibition [6]: 42%
COc1cccc(CNC(=O)Cc2c(C(=O)O)[nH]c3ccc(Cl)cc23)c1	–	–	inhibition [6]: 57%
CCn1nc(NS(=O)(=O)c2ccc(C)cc2)c2cc3cc(C)ccc3nc21	–	–	Activity [9]: inactive
COc1ccc(C(CC(=O)O)NC(=O)COc2cc(C)ccc2C)cc1OC (stereo unspecified)	30%	–	–
CCOc1ccccc1/C=C(\CC(=O)O)c1nc2ccccc2s1	90%	160 µM	IC50 [8]: 420 µM
COc1ccc(NC(=O)CC2(CC(=O)O)CCCCC2)cc1OC	–	–	Activity [2]: inactive
Cc1c(NS(=O)(=O)c2cccc(C(=O)NCc3ccncc3)c2)c(=O)n(-c2ccccc2)n1C	23%	–	–
Cc1ccc(C)c(/C=C(\CC(=O)O)c2nc3ccccc3s2)c1	91%	120 µM	–
CC(=O)c1sc(C(C)(C)C)cc1NC(=O)c1ccccc1C(=O)O	84%	270 µM	–
CC(=O)c1sccc1NC(=O)c1ccccc1C(=O)O	79%	290 µM	inhibition [10]: 32%
CC(=O)Nc1ccc(S(=O)(=O)Nc2nc3n(n2)C(c2ccc(Cl)cc2)C=C(c2ccccc2)N3)cc1 (stereo unspecified)	–	–	Activity [11]: inactive
COc1cc(C2C(C(=O)c3ccc4c(c3)OCCO4)=C(O)C(=O)N2CCCN(C)C)cc(OC)c1OC (stereo unspecified)	–	–	inhibition [6]: 41%
CC(=O)N[C@H]1C(O)CC(P(=O)(O)CCO[C@H]2[C@@H](O)[C@@H](CO)OC(O)[C@@H]2O)=C[C@@H]1O (single isomer, unassigned)	–	–	IC50 [1]: 1500 µM
O=C(O)C/C(=C\c1cccc(F)c1)c1nc2ccccc2s1	94%	120 µM	–
CC(C)Oc1ccccc1/C=C(\CC(=O)O)c1nc2ccccc2s1	92%	150 µM	IC50 [8]: 290 µM
O=C(O)CC(C(=O)Nc1cc(C(F)(F)F)cc(C(F)(F)F)c1)C1=CCCCC1 (stereo unspecified)	32%	–	–

More lines, main results first:

inhibition [2]	IC50 [3]	SMILES	further results
87%	210 µM	CCCOC(=O)c1c(NC(=O)C2CCCCC2C(=O)O)sc(C)c1C (stereo unspecified)	–
26%	–	O=C(O)C1CC=C(Cl)CC1C(=O)NCC1OCCc2ccccc21 (stereo unspecified)	–
36%	–	O=C(O)c1ccccc1C(=O)NCCCc1c(C(=O)O)[nH]c2cc3c(cc12)OCCO3	–
23%	–	CC1(C)SC2c3ccccc3C(=O)N2C1C(=O)NC(Cc1c[nH]c2ccccc12)C(=O)O (stereo unspecified)	–
